Consider seven compounds from article PMC7925372 (Journal of thrombosis and haemostasis : JTH, 2021).

Changes are numbered by the printed parent chain.

Data set [1] has as its system VKD carboxylation of reporter-protein FIXgla-PC in FIXgla-PC/HEK293 cells. It is filed as cell-based, human. To be noted: 24 hours. The method, boiled down: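 FIXgla-PC/HEK293 cells are HEK293 cells stably expressing protein C whose Gla domain is swapped for factor IX's. They were cultured 24 h with test compound, either fixed at 1 μM or at increasing concentrations, as carboxylation substrate. FIXgla-PC carboxylation efficiency was measured by ELISA directly on culture medium. Activity was expressed relative to vitamin K1 set at 100%. Background activity comes from residual K vitamins in fetal bovine serum.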

In data set [2] the test system is vitamin K reductase (DGKO reporter cells). It is filed as cell-based, human. The note with it: increasing concentrations.
The next data set deals with vitamin K reductase. Put plainly: HPLC-based vitamin K reductase activity. The note with it: DGKO cells, 10 μM vitamin K1, 10 μM compound, 6 hours. Type of data set: cell-based, human. The method, boiled down:
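Reporter cells lacking endogenous VKOR and VKORL (TALEN double knockout) were cultured 6 h with 10 μM vitamin K1, with or without 10 μM test compound; DMSO was the control. Cellular K vitamins were extracted for reversed-phase HPLC. Unstable KH2 was not measured; reduction was coupled to epoxidation, and activity was read as KO produced.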

The next data set relates to wild-type VKOR. Put plainly: Inhibition potency of VKAs on VKOR transiently expressed in DGKO reporter cells. It is filed as cell-based, human.
A further data set concerns the target T1, VKOR A26P (Homo sapiens, UniProt Q9BQB6, A26P).
T1 sequence (Q9BQB6 1-163 A26P): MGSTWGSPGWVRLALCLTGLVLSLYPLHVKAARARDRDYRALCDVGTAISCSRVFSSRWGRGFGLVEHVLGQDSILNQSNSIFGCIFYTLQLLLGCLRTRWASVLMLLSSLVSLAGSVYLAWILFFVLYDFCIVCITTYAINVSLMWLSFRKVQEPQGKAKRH
Put plainly: Inhibition potency of VKAs on VKOR mutation expressed in DGKO reporter cells. It is filed as cell-based.

The target of another data set is T2, VKOR L128R (Homo sapiens, UniProt Q9BQB6, L128R).
T2 sequence (Q9BQB6 1-163 L128R): T1 sequence (Q9BQB6 1-163 A26P) with P26A, L128R
The data set is described as above. Type of data set: cell-based. The note with it: read-out: IC50 ± standard deviation, 5 μM KO, 24 hours.

Data set [3] deals with VKD carboxylation of FIXgla-PC in FIXgla-PC/HEK293 cells (KO as substrate). The data set is described as follows: Inhibition of VKD carboxylation in FIXgla-PC/HEK293 cells with 5 μM KO. It is filed as cell-based, human.
The target of the next data set is T3, VKOR W59R (Homo sapiens, UniProt Q9BQB6, W59R).
T3 sequence (Q9BQB6 1-163 W59R): T1 sequence (Q9BQB6 1-163 A26P) with P26A, W59R
The data set is described as follows: Inhibition potency of VKAs on VKOR mutation expressed in DGKO reporter cells. It is filed as cell-based. To be noted: read-out: IC50 ± standard deviation, 5 μM KO, 24 hours.

In a further data set the test system is GGCX. Put plainly: In vitro vitamin K epoxidation activity assay with GGCX enriched microsomes. Type of data set: biochemical. To be noted: FLEEL, FIX-propeptide, KH2, 100 μM compound.
The target in another data set is T4, VKOR F55A (Homo sapiens, UniProt Q9BQB6, F55A).
T4 sequence (Q9BQB6 1-163 F55A): T1 sequence (Q9BQB6 1-163 A26P) with P26A, F55A
The data set is described as follows: Inhibition potency of VKAs on VKOR mutation expressed in DGKO reporter cells. It is filed as cell-based.

In the next data set the target is T5, VKOR Y139F (Homo sapiens, UniProt Q9BQB6, Y139F).
T5 sequence (Q9BQB6 1-163 Y139F): T1 sequence (Q9BQB6 1-163 A26P) with P26A, Y139F
The data set is described as above. Type of data set: cell-based. To be noted: read-out: IC50 ± standard deviation, 5 μM KO, 24 hours.

For data set [4], the system named is VKD carboxylation of FIXgla-PC in FIXgla-PC/HEK293 cells. It is filed as cell-based, human. The note with it: 3 μM inhibitor, increasing concentrations of vitamin K1, 24 hours.
Data set [5] deals with KO reductase (reduction of KO to vitamin K1). The data set is described as follows: HPLC-based KO reductase activity in GGCX-knockout HEK293 cells. It is filed as cell-based, human. To be noted: GGCX-knockout HEK293, 10 μM KO, 10 μM compound, 6 hours. The method in brief: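 GGCX-knockout FIXgla-PC/HEK293 cells (CRISPR-Cas9) were incubated 6 h in medium with 10 μM KO, with or without 10 μM test compound; DMSO-treated cells served as control. K vitamins were extracted from the cells and analysed by reversed-phase HPLC. KO reductase activity was scored as vitamin K1 formed, with vitamin E acetate as standard.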

The test system of another data set is HEK293 reporter cells. The data set is described as follows: Cell viability assay in reporter cells. Type of data set: cell-based, human. The note with it: corresponding concentrations of the carboxylation assay.
In data set [6] the test system is UBIAD1 (MK-4 production in HEK293 cells). The data set is described as follows: Conversion of vitamin K derivatives to MK-4 in FIXgla-PC/HEK293 cells. The note with it: 10 μM VK-K-COT plus 5 μM warfarin, 6 hours, HPLC. Type of data set: cell-based, human.
The test system of data set [7] is naturally occurring VKOR mutations. To be noted: cell-based functional study; cited from earlier work.
The next data set relates to warfarin-resistant rats. The note with it: cited from earlier work.
The conditions of data set [8]: cited from earlier work.
The subject of data set [9] is VKD carboxylation in UBIAD1-knockout FIXgla-PC/HEK293 cells. Put plainly: VKD carboxylation in UBIAD1-knockout FIXgla-PC/HEK293 reporter cells. It is filed as cell-based, human. To be noted: increasing concentrations, 24 hours.
Data set [10] deals with UBIAD1-dependent VKD carboxylation. It is filed as cell-based, human. The note with it: UBIAD1 transiently expressed in UBIAD1-knockout cells, increasing concentrations. The method in brief:
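FIXgla-PC/HEK293 reporter cells with UBIAD1 knocked out by CRISPR-Cas9 were transiently transfected with UBIAD1 cDNA. Transfected cells were cultured with increasing concentrations of vitamin K analogue. FIXgla-PC carboxylation efficiency in the medium was then measured by ELISA, normalised to vitamin K1 as 100%.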

The mark [11] stands for this setting: 1 μM vitamin K derivative as substrate, FIXgla-PC/HEK293.

Take `CC1=C(Cc2ccccc2)C(=O)c2ccccc2C1=O` [VK-M-Ben]: in data set [1] (setting [11]), the “carboxylation activity (vitamin K1 normalized to 100%)” value amounted to 3% and the “carboxylation activity as substrate, in words” value is reported as “abolished carboxylation activity”.

By IC50 is commonly meant the concentration needed to halve the response being measured. Take `CC1=C(CC2=CC=CC=CC=C2)C(=O)c2ccccc2C1=O` [VK-M-COT]: the “carboxylation activity as substrate, in words” value in [1] (setting [11]) was “activity lower than the background activity (DMSO)”. Moreover, in data set [1] (increasing concentrations of vitamin K derivative), the “dose-response of VKD carboxylation on concentration titration” value was “inhibitory dose-response curve”. The “inhibition of reporter-protein carboxylation, vitamin K1 as substrate” value in data set [2] was “inhibited reporter-protein carboxylation”. Also, the “reduction of vitamin K (production of KO, HPLC)” value in the data set on vitamin K reductase is on record as “significantly decreased”. Also, the “IC50 variation between warfarin-resistant VKOR mutations and wild-type VKOR” value with wild-type VKOR (A26P, F55A, W59R, L128R, Y139F vs wild type) is recorded as “less than 3 fold”. In addition, the IC50 at VKOR A26P (read-out: IC50 ± standard deviation, VKOR A26P in DGKO cells, 5 μM KO, 24 hours) came to 487 ± 75 nM; at VKOR L128R, 575 ± 132 nM; on VKOR W59R it was 615 ± 101 nM; at VKOR F55A (read-out: IC50 ± standard deviation, VKOR F55A in DGKO cells, 5 μM KO, 24 hours) it was 249 ± 66 nM; at VKOR Y139F it was 658 ± 54 nM. For the same compound, in [3] (FIXgla-PC/HEK293, 5 μM KO, increasing concentrations), the “inhibition of reporter-protein carboxylation, KO as substrate” value is “inhibited reporter-protein carboxylation”. Further, in [3] (IC50 ratio to warfarin, FIXgla-PC/HEK293, 5 μM KO), the “inhibition potency lower than warfarin (fold)” value was ~ 20 fold. Also, the “GGCX vitamin K epoxidation activity” value in the data set on GGCX is recorded as “inhibits GGCX activity for vitamin K epoxidation”. Also, in data set [4], the “reversal of inhibition of VKD carboxylation by vitamin K1” value is “can be reversed equally with higher concentrations of vitamin K1”. Further, the “reduction of KO to vitamin K1 (HPLC)” value in [5] is recorded as “significantly decreased”. The “cytotoxicity (cell viability)” value in the data set on HEK293 reporter cells was “not due to the cytotoxicity”.

With `CC(=O)CC(c1ccccc1)c1c(O)c2ccccc2oc1=O` (stereo not shown) [warfarin, reference compound], in the data set on wild-type VKOR (all warfarin-resistant VKOR mutations tested vs wild type), the “effect of warfarin-resistant VKOR mutations on inhibition potency” value is on record as “up to 400 fold”. Further, the “increase of IC50 compared to wild-type VKOR” value at VKOR A26P (A26P vs wild type) is 60 fold; on VKOR F55A (F55A vs wild type), 417 fold. Besides, the IC50 in data set [3] (Homo sapiens, HEK293, 24 h, read-out: IC50 for VKD carboxylation) stood at 12.5 nM. The “MK-4 epoxide in cells on VKOR inactivation” value in data set [6] is given as “MK-4 epoxide accumulated”. Besides, in data set [4], the “reversal of inhibition of VKD carboxylation by vitamin K1” value is reported as “can be reversed equally with higher concentrations of vitamin K1”. In [7], the “variation of warfarin resistance among naturally occurring VKOR mutations” value is “over 100 fold”.

Take `C/C(=C\CC1=C(Cl)C(=O)c2ccccc2C1=O)CCCC(C)CCCC(C)CCCC(C)C` (stereo not shown) [Chloro-K]: in the data set on warfarin-resistant rats, the “anticoagulant effect in warfarin-resistant rats” value is listed as “effective anticoagulant”. For the same compound, in [8], the “antagonism of vitamin K” value was “potent antagonist of vitamin K”.

In the case of `CC1=C(C/C=C(\C)CCC[C@H](C)CCC[C@H](C)CCCC(C)C)C(=O)c2ccccc2C1=O` [vitamin K1, phylloquinone], the “support of VKD carboxylation as substrate in UBIAD1-knockout cells” value (from here on “support of VKD carboxylation”) in data set [9] is “can efficiently support VKD carboxylation”.

Take `CC(C)=CCC/C(C)=C/CC/C(C)=C/CC/C(C)=C/CC1=C(C)C(=O)c2ccccc2C1=O` [MK-4, menaquinone-4]: the “support of VKD carboxylation” value in data set [9] is listed as “can efficiently support VKD carboxylation”.

In the case of `CC1=CC(=O)c2ccccc2C1=O` [menadione], the “VKD carboxylation activity after re-introduction of UBIAD1” value in [10] is reported as “regained VKD carboxylation activity”. Further, the “support of VKD carboxylation” value in data set [9] is listed as “unable to support reporter-protein carboxylation”.
